Assay results published in ChEMBL document CHEMBL3632544, “Acyl dihydropyrazolo[1,5-a]pyrimidinones as metabotropic glutamate receptor 5 positive allosteric modulators” (Bioorg Med Chem Lett, 2015).
Converted amounts (≈) assume the structure as drawn.

Legend:
[1] = target: T1, Metabotropic glutamate receptor 5 (Homo sapiens, UniProt P41594); experiment: Positive allosteric modulation of human mGlu5 expressed in HEK293 cells assessed as calcium mobilization; format: functional, cell-based; conditions: read-out: EC50
Outline: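 Calcium mobilization read-out in HEK293 cells stably expressing human mGlu5; PAM EC50 and efficacy as % of maximal glutamate response. Mean±SEM of three or more independent determinations, each in triplicate.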

[2] = target: T1, Metabotropic glutamate receptor 5; experiment: Positive allosteric modulation of human mGlu5 expressed in HEK293 cells assessed as calcium mobilization relative to glutamate; format: functional, cell-based
Outline: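 Calcium mobilization in HEK293 cells expressing human mGlu5, reported as EC50 and % Glu Max. Mean±SEM of three or more independent determinations, each run in triplicate.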

Plasma [3] = experiment: Fraction unbound in human plasma; format: ADME, cell-free
Outline: (§1)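 Plasma protein binding measured in human and rat plasma; readout is fraction unbound.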

Plasma [4] = experiment: Fraction unbound in rat plasma; format: ADME, cell-free; outline: as §1
[5] = Plasma clearance in Sprague-Dawley rat at 0.2 mg/kg, iv; format: ADME, organism-based
Plasma [6] = experiment: Stability in rat plasma after 4 hrs; format: ADME, cell-free
Outline: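 Compound incubated in rat plasma at 37 °C for 4 h; stability assessed.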

[7] = Stability in simulated gastric fluid for 1 hr; format: physicochemical; conditions: simulated gi fluid
Outline: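 Incubation in simulated gastric fluid at 37 °C for 1 h; decomposition of the external amide assessed.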

[8] = Solubility in simulated gastric fluid; format: ADME; conditions: simulated gi fluid
Outline: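 Solubility measured in simulated gastric fluid at 37 °C over 1 h; compound stability was assessed in parallel.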

[9] = Stability in beta cyclodextrin at pH 6 upto 5 days; format: physicochemical; conditions: buffer, pH 6, 120 h
Outline: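 Stability of the compound formulated at 4 mg/mL in 20% β-cyclodextrin vehicle, pH 6, monitored for up to five days; percent decomposition of the amide determined.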

Brain [10] = experiment: Fraction unbound in rat brain; format: ADME, tissue-based
Outline: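 Rat brain unbound fraction obtained from a brain homogenate binding assay.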

Rattus norvegicus [11] = experiment: Inhibition of amphetamine-induced hyperlocomotion in oral-dosed Sprague-Dawley rat assessed as reversal of amphtamine-induced effect drug administered 20 mins prior to 1 mg/kg amphetamine challenge; format: functional; conditions: read-out: MED
Outline: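 Male Sprague-Dawley rats received a single oral screening dose of 10 mg/kg; full dose-response studies were also run (n = 8/group). Readout is % reversal of amphetamine-induced locomotion relative to vehicle control. Terminal brain and plasma levels were sampled at T90.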

[12] = Drug concentration in Sprague-Dawley rat brain at 30 mg/kg, po after 1 hr; format: ADME, organism-based; conditions: read-out: Drug uptake
Outline: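 Rat modified Irwin study: single 30 mg/kg PO dose, with behaviour scored across 30 autonomic and somatomotor endpoints. Brain concentration measured 1.0 h post-dose. Unbound brain level estimated.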

Rattus norvegicus [13] = experiment: Toxicity in Sprague-Dawley rat assessed as alteration in behavior across 30 distinct autonomic and somatomotor endpoints at 30 mg/kg, po; format: organism-based; conditions: in vivo
Outline: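 Modified Irwin screen in rats given a single 30 mg/kg oral dose; 30 autonomic and somatomotor endpoints scored for behavioral change; brain concentration sampled 1.0 h post-dose.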

Brain [14] = experiment: Drug concentration in Sprague-Dawley rat brain at 56.6 mg/kg, po; format: ADME, organism-based; conditions: in vivo, read-out: Drug uptake
Rattus norvegicus [15] = experiment: Toxicity in Sprague-Dawley rat assessed as decreased motor activity at 56.6 mg/kg, po; format: organism-based; conditions: in vivo
Outline: (§2)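 Rats dosed orally at 56.6 mg/kg and observed over 6.0 h. Behavior scored on a modified Racine scale, including motor activity and coordination. Brain concentration measured.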

Rattus norvegicus [16] = experiment: Toxicity in Sprague-Dawley rat assessed as decreased motor coordination at 56.6 mg/kg, po; format: organism-based; conditions: in vivo; outline: as §2
[17] = target: Metabotropic glutamate receptor 5 (Rattus norvegicus, UniProt P31424); experiment: Positive allosteric modulation of rat mGlu5 assessed as calcium mobilization by cell-based assay; format: functional
[18] = target: Metabotropic glutamate receptor 5 (Rattus norvegicus) (UniProt P31424); experiment: Positive allosteric modulation of rat mGlu5 assessed as calcium mobilization by cell-based assay relative to glutamate; format: functional
Cytochrome P450 2C9 = Cytochrome P450 2C9 (Homo sapiens, UniProt P11712); experiment: Inhibition of CYP2C9 (unknown origin); format: ADME
Cytochrome P450 3A4 = Cytochrome P450 3A4 (Homo sapiens, UniProt P08684); experiment: Inhibition of CYP3A4 (unknown origin); format: ADME
Cytochrome P450 1A2 = target: T2, Cytochrome P450 1A2 (Homo sapiens, UniProt P05177); experiment: Inhibition of CYP1A2 (unknown origin); format: ADME
T2 sequence (P05177 whole entry): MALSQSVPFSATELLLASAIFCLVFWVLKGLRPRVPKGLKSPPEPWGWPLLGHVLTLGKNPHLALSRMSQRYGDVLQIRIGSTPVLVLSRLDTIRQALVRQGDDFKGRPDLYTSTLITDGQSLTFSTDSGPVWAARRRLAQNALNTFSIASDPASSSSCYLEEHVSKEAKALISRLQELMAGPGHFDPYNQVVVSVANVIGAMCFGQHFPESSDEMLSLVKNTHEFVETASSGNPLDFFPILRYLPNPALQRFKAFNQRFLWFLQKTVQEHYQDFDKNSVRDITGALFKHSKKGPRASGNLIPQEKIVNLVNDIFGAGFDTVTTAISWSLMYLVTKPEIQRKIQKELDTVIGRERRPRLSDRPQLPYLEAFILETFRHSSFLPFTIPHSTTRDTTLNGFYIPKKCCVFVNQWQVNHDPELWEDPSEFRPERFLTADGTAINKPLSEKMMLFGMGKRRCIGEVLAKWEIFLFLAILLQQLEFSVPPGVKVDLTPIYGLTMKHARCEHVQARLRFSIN

Cytochrome P450 2D6 = Cytochrome P450 2D6 (Homo sapiens, UniProt P10635); experiment: Inhibition of CYP2D6 (unknown origin); format: ADME
[19] = Plasma clearance in Sprague-Dawley rat at 2.5 mg/kg, iv and 10 mg/kg, po; format: ADME, organism-based
[20] = Volume of distribution at steady state in Sprague-Dawley rat at 2.5 mg/kg, iv and 10 mg/kg, po; format: ADME, organism-based; conditions: in vivo, read-out: Vdss
[21] = Elimination half life in Sprague-Dawley rat at 2.5 mg/kg, iv and 10 mg/kg, po; format: ADME, organism-based; conditions: in vivo, read-out: beta t1/2 (converted)
Outline: (§3)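 Discrete PK in male Sprague-Dawley rats. Oral arm: 10 mg/kg PO in 20% β-CD at 1 mg/mL. Plasma sampled to 8 h, giving Cmax, Tmax and AUC0-8h. Absolute oral bioavailability derived against the IV arm.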

[22] = AUC (0 to 8 hrs) in Sprague-Dawley rat plasma at 2.5 mg/kg, iv and 10 mg/kg, po; format: ADME, organism-based; outline: as §3
Rattus norvegicus [23] = experiment: Cmax in Sprague-Dawley rat at 2.5 mg/kg, iv and 10 mg/kg, po; format: ADME, organism-based; conditions: in vivo; outline: as §3
Rattus norvegicus [24] = experiment: Oral bioavailability in Sprague-Dawley rat at 10 mg/kg; format: ADME, organism-based; conditions: in vivo
Outline: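 Male Sprague-Dawley rats were dosed orally at 10 mg/kg in 20% β-CD (1 mg/mL) and sampled over 8 h. Cmax, Tmax and AUC0-8h were determined, and absolute %F was calculated against a discrete IV study.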

[25] = target: Metabotropic glutamate receptor 1 (Homo sapiens, UniProt Q13255); experiment: Positive allosteric modulation of mGlu1 receptor (unknown origin) relative to control
[26] = target: Metabotropic glutamate receptor 2 (Homo sapiens, UniProt Q14416); experiment: Positive allosteric modulation of mGlu2 receptor (unknown origin) relative to control
[27] = target: Metabotropic glutamate receptor 3 (Homo sapiens, UniProt Q14832); experiment: Positive allosteric modulation of mGlu3 receptor (unknown origin) relative to control
[28] = target: Metabotropic glutamate receptor 4 (Homo sapiens, UniProt Q14833); experiment: Positive allosteric modulation of mGlu4 receptor (unknown origin) relative to control
[29] = target: Metabotropic glutamate receptor 6 (Homo sapiens, UniProt O15303); experiment: Positive allosteric modulation of mGlu6 receptor (unknown origin) relative to control
[30] = target: Metabotropic glutamate receptor 7 (Homo sapiens, UniProt Q14831); experiment: Positive allosteric modulation of mGlu7 receptor (unknown origin) relative to control
[31] = target: Metabotropic glutamate receptor 8 (Homo sapiens, UniProt O00222); experiment: Positive allosteric modulation of mGlu8 receptor (unknown origin) relative to control
[32] = Plasma clearance in dog at 1 mg/kg, iv and 5 mg/kg, po; format: ADME, organism-based, Canis lupus familiaris
[33] = Volume of distribution at steady state in dog at 1 mg/kg, iv and 5 mg/kg, po; format: ADME, organism-based, Canis lupus familiaris; conditions: in vivo, read-out: Vdss
[34] = Elimination half life in dog at 1 mg/kg, iv and 5 mg/kg, po; format: ADME, organism-based, Canis lupus familiaris; conditions: in vivo
[35] = AUC in dog plasma at 1 mg/kg, iv and 5 mg/kg, po; format: ADME, organism-based, Canis lupus familiaris
[36] = Cmax in dog at 1 mg/kg, iv and 5 mg/kg, po; format: ADME, organism-based, Canis lupus familiaris; conditions: in vivo
[37] = Oral bioavailability in dog at 5 mg/kg; format: ADME, organism-based, Canis lupus familiaris; conditions: in vivo
[38] = target: Metabotropic glutamate receptor 5 (Rattus norvegicus) (UniProt P31424); experiment: Positive allosteric modulation of mGlu5 in rat astrocytes relative to glutamate; format: cell-based

Chain of Metabotropic glutamate receptor 5 (Rattus norvegicus) (P31424 21-1203 limits assumed): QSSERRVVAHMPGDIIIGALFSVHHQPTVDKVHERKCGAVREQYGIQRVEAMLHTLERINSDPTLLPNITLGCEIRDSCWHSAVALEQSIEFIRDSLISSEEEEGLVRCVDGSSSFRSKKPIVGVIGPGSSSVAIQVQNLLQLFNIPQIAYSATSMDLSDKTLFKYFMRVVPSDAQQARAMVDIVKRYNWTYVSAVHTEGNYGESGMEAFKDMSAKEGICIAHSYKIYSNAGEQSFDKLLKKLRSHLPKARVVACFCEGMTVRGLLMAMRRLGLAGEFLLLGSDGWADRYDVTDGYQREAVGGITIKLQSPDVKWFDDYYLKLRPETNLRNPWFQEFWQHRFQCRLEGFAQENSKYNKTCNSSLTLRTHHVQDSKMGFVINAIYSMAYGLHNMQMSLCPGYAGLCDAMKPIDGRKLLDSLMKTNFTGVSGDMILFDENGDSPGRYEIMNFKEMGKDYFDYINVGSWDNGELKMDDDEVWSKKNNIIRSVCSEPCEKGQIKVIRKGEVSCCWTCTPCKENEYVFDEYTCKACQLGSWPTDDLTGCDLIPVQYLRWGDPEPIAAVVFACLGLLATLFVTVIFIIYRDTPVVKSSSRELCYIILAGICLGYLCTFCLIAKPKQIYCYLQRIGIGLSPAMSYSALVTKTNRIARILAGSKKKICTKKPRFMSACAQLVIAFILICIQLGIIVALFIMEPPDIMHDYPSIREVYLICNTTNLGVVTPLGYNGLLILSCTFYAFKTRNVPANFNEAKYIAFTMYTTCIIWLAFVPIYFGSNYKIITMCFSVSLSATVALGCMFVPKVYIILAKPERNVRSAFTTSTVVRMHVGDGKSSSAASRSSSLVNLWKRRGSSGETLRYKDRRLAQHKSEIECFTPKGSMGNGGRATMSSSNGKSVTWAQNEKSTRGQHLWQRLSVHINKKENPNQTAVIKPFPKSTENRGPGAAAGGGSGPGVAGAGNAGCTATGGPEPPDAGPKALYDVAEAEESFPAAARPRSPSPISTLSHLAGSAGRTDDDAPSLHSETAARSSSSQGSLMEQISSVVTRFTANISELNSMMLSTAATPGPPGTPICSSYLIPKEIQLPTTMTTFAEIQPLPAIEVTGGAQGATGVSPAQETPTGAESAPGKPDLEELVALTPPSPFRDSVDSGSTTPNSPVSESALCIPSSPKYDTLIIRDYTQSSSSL
Chain of Metabotropic glutamate receptor 8 (O00222 whole entry): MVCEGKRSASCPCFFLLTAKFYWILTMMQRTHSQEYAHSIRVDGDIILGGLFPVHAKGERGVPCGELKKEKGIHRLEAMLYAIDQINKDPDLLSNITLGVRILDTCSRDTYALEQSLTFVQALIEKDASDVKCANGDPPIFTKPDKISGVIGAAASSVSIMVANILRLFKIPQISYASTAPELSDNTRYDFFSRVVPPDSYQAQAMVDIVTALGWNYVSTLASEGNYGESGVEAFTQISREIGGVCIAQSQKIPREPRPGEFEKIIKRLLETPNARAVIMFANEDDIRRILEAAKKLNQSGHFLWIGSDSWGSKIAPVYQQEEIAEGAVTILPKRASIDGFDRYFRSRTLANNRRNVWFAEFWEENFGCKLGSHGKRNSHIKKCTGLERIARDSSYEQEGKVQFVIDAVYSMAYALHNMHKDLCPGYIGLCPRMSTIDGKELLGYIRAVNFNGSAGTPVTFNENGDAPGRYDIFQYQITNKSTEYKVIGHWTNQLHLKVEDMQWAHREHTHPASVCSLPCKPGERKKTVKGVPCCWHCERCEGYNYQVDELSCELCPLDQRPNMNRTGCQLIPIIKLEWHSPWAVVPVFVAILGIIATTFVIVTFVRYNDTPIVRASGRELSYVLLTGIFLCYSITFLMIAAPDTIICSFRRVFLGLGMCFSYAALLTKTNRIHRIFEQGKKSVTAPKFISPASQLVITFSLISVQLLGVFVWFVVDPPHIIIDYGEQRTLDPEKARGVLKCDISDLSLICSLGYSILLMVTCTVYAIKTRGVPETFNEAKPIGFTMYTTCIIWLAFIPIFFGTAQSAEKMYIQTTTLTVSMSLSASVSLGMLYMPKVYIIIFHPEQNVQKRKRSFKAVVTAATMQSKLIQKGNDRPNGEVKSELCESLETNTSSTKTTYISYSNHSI
Chain of Cytochrome P450 3A4 (P08684 whole entry): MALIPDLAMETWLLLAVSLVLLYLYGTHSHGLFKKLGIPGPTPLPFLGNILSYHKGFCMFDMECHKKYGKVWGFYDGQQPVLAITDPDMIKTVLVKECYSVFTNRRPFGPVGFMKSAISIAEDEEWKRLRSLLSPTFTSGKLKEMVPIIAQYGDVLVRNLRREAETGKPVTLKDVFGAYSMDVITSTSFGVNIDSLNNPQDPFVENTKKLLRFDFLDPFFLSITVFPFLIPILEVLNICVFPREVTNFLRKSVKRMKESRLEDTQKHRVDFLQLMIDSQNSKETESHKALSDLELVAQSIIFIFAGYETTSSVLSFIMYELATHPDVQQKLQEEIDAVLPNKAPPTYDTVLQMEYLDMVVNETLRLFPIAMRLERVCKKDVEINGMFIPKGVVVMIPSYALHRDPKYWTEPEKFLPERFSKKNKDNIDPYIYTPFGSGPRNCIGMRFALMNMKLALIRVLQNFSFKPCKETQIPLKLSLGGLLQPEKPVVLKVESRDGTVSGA
Chain of Metabotropic glutamate receptor 5 (Rattus norvegicus, UniProt P31424) (P31424 whole entry): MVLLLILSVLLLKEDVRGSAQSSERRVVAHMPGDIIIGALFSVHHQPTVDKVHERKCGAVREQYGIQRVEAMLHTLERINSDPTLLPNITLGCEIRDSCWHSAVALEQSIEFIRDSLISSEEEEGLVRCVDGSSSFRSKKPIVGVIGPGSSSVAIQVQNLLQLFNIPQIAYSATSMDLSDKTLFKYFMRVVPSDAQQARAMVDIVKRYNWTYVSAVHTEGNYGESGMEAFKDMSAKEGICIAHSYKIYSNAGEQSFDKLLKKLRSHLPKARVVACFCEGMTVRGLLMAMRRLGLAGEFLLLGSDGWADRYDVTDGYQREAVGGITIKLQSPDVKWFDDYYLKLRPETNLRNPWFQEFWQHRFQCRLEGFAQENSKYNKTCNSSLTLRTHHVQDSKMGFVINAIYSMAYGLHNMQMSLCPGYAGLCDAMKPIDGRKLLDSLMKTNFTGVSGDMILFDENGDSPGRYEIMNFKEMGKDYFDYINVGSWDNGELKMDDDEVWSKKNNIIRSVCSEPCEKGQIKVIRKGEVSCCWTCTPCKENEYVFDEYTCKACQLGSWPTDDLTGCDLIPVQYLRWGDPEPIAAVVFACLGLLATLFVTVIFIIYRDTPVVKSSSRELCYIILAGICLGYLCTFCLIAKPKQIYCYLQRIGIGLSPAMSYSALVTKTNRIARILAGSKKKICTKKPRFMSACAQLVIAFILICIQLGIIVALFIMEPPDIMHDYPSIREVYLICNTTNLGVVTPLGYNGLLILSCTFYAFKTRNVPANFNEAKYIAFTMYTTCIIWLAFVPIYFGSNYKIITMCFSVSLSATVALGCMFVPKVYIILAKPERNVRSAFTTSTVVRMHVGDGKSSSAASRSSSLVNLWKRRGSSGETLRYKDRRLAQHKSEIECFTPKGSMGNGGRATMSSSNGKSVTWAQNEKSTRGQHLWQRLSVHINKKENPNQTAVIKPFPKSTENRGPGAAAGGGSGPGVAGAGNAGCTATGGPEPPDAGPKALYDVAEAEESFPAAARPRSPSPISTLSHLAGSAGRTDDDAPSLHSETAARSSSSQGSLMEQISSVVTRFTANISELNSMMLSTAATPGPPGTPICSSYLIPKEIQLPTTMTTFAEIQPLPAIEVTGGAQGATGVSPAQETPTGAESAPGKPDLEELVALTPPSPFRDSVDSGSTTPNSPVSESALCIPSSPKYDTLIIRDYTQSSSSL
Chain of Metabotropic glutamate receptor 7 (Q14831 whole entry): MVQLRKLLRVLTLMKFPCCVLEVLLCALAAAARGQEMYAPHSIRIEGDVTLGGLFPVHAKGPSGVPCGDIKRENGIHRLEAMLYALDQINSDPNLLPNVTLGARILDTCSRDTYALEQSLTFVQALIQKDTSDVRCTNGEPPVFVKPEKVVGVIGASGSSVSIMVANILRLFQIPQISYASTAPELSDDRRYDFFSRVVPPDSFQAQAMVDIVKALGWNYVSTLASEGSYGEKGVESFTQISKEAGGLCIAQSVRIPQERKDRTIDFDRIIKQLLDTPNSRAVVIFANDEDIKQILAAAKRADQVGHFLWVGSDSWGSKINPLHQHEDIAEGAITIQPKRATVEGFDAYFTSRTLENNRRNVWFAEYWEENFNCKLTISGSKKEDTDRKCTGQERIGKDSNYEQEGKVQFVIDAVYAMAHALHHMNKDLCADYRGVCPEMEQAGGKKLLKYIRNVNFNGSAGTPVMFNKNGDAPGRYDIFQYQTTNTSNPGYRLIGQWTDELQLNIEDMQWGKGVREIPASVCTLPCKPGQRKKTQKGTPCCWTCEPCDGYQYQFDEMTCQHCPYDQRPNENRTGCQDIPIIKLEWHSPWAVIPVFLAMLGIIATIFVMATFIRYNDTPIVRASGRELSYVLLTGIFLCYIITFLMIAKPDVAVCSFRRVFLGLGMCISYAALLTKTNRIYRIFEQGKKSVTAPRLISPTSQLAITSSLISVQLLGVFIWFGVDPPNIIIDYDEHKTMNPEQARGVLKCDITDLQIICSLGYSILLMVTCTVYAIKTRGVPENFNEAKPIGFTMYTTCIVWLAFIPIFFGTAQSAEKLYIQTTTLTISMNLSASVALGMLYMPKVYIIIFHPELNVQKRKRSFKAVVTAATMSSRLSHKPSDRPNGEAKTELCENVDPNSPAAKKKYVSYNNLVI

CC(=O)N1CCCn2nc(COc3ccccc3)cc21
EC50 [1]: 0.36 µM | %max [2]: 65% | Fu (Plasma [3]): 0.26 | Fu (Plasma [4]): 0.37 | clearance [5]: 118 mL/min/kg | Stability (Plasma [6]): Stable | Stability [7]: Stable | solubility [8]: 315 µg/mL (≈ 1160 µM) | Stability [9]: Stable | Fu (Brain [10]): 0.51 | minimal effective dose (Rattus norvegicus [11]): 3 mg/kg | concentration at 1 h [12]: 71 µM | Activity (Rattus norvegicus [13]): Non-toxic | concentration (Brain [14]): 113 µM | Activity (Rattus norvegicus [15]): Toxic | Activity (Rattus norvegicus [16]): Toxic | EC50 [17]: 0.06 µM | %max [18]: 65% | IC50 (Cytochrome P450 2C9): > 30 µM | IC50 (Cytochrome P450 3A4): > 30 µM | IC50 (Cytochrome P450 1A2): > 30 µM | IC50 (Cytochrome P450 2D6): > 30 µM | clearance [19]: 54 mL/min/kg | Vd [20]: 3.9 L/kg | half-life [21]: 6.5 h | AUC(0-t) [22]: 3.3 µM·h | Cmax (Rattus norvegicus [23]): 2.5 µM | F (Rattus norvegicus [24]): 29% | EC50 [25]: > 10 µM | EC50 [26]: > 10 µM | EC50 [27]: > 10 µM | EC50 [28]: > 10 µM | EC50 [29]: > 10 µM | EC50 [30]: > 10 µM | EC50 [31]: > 10 µM | clearance [32]: 37 mL/min/kg | Vd [33]: 1.1 L/kg | half-life [34]: < 0.5 h | AUC [35]: 0.1 µM·h | Cmax [36]: < 0.1 µM | bioavailability [37]: < 5% | %max [38]: 57%
